# Columns and labels:
# Leishmania major = experiment: Antileishmanial activity against Leishmania major MRHO/IR/75/ER promastigote infected in BALB/c mouse peritoneal macrophage after 24 hrs by MTT assay; assay type: functional, organism-based
# Method in brief: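 L. major vaccine strain MRHO/IR/75/ER, maintained by passage in BALB/c mice, grown on blood agar at 25 °C. Log-phase promastigotes at 2 × 10⁶/mL were put in phenol red-free RPMI 1640 with 10% FCS, 2 mM glutamine, pH ~7.2 and antibiotics, with serial drug dilutions, for 24 h at 25 °C. MTT (0.5 mg/mL) was added for 4 h at 37 °C; pellets were dissolved in DMSO and read on a plate reader. IC50 was determined.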
# [1] = Cytotoxicity against BALB/c mouse peritoneal macrophage after 24 hrs by MTT assay; assay type: cell-based; conditions: peritoneal macrophage cell
# Method in brief: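 Mouse peritoneal macrophages were seeded at 2 × 10⁵ cells/well. After adherence, the medium was replaced with medium holding one concentration per compound. Plates were incubated 24 h at 37 °C in humidified 5% CO2. Controls got culture medium plus DMSO. Viability was read by MTT colorimetric assay.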
molecule,measurement,setting,value
Cc1ccc(/C=C/C(=O)C2=Cc3cc(Cl)ccc3OC2)cc1,IC50,Leishmania major,2750 nM
same,Activity,[1],Non-toxic
MEGLUMINE ANTIMONATE,Activity,[1],40%
O=C(/C=C/C1=Cc2cc(Cl)ccc2OC1)c1ccccc1Cl,IC50,Leishmania major,1220 nM
same,Activity,[1],Non-toxic
COc1ccc(OC)c(/C=C/C(=O)C2=Cc3cc(Cl)ccc3OC2)c1,IC50,Leishmania major,3000 nM
same,Activity,[1],Non-toxic
O=C(/C=C/c1ccccc1Br)C1=Cc2cc(Cl)ccc2OC1,IC50,Leishmania major,1330 nM
same,Activity,[1],Non-toxic
O=C(/C=C/C1=Cc2cc(Cl)ccc2OC1)c1ccc(Cl)cc1Cl,IC50,Leishmania major,1910 nM
same,Activity,[1],Non-toxic
O=C(/C=C/C1=Cc2cc(Cl)ccc2OC1)c1ccccc1F,IC50,Leishmania major,2220 nM
same,Activity,[1],Non-toxic
COc1cc(C(=O)/C=C/C2=Cc3cc(Cl)ccc3OC2)cc(OC)c1OC,IC50,Leishmania major,2060 nM
same,Activity,[1],Non-toxic
COc1cccc(/C=C/C(=O)C2=Cc3cc(Cl)ccc3OC2)c1OC,IC50,Leishmania major,2800 nM
same,Activity,[1],Non-toxic

# Source: ChEMBL document CHEMBL1157026, “Novel antileishmanial chalconoids: synthesis and biological activity of 1- or 3-(6-chloro-2H-chromen-3-yl)propen-1-ones” (Eur J Med Chem, 2010)
